From PubChem
Only some compounds are listed: those with a hit (about 3.5% of all), similar ones and a draw of the others.
ABCG2 inh – human ABCG2 inhibition, ABCB1 as counter-screen; AID 1325; actives 0.1% (n = 190,000); IgMXP3 cells, JC-1 efflux, flow cytometry; inhibition, % at 6.6 µM; Q9UNQ0;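 active = inhibition above 80%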
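Measure – % inhibition of efflux relative to nicardipine and DMSO · Test system – ABCG2 IgMXP3 and barcoded ABCB1 CCRF-Adr cell mix · Control set – nicardipine as high control, DMSO as low control · Compound – one concentration, 6.6 µM final · Signal – flow cytometry of retained JC-1 fluorescence · Timing – 10 min exposure at 25 °C with rotation, no wash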
MEKK3 PB1 HTS – MEKK3-MEK5 PB1 interaction, increase or decrease; bead-based flow cytometry, Alexa488-MEK5 binding to MEKK3; actives lie on both sides; 0 = blocked by unlabeled MEK5, 100 = vehicle; binding response (% of control), % at 10 µM; actives 1.4% (n = 290,000); AID 1529;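 active = binding response more than 3 SD above or below the average of its plate-row segment, actives on both sides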;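 note: Alexa488 bead fluorescence after subtracting the streptavidin-only scavenger bead signal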
Target sequence (Q99759 whole entry, looked up): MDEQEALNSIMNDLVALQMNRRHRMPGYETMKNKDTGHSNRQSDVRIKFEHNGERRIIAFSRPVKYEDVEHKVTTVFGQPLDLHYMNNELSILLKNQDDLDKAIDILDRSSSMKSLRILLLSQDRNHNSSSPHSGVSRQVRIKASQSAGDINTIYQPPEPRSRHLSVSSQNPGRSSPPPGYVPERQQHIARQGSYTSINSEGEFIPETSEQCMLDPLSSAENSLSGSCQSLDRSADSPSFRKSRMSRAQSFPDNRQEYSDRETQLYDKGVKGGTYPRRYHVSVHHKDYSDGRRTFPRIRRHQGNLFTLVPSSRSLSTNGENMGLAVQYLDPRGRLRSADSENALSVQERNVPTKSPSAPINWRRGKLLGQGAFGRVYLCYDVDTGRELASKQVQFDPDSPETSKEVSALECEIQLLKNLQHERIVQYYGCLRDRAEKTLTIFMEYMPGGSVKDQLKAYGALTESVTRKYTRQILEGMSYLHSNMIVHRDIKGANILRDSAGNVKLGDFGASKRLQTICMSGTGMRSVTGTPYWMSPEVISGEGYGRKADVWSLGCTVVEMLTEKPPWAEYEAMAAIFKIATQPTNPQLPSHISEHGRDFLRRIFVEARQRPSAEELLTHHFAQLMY
ABCB1 inh – blocks JC-1 efflux by human ABCB1 transporter | actives 0.067% (n = 190,000) | CCRF-Adr cells, flow cytometry | inhibition, % at 6.6 µM | AID 1326; in the data active = inhibition above about 40%;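 note: higher value means more JC-1 retained so stronger ABCB1 efflux block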
MEKK2mut PB1 HTS – signal of MEK5 binding to mutant human MEKK2 PB1 domain | bead flow cytometry, Alexa488-MEK5 binding to MEKK2 mutant | percent response, % at 10 µM | actives 0.35% (n = 290,000) | AID 1530; in the data active = percent response above about 24%, passing the limit was not always enough
WT yeast gro inh – growth inhibition of WT yeast, mitochondrial fusion screen | mitochondrial fusion phenotypic screen, WT strain | inhibition, % at 10 µM | actives 2.1% (n = 190,000) | AID 1362; in the data active = inhibition above about 58%; tested in S. cerevisiae
MEKK2wt PB1 HTS – raises or lowers MEK5 binding to wildtype human MEKK2 PB1 domain | actives 1.1% (n = 290,000) | Q9Y2U5 | bead flow cytometry, Alexa488-MEK5 binding to MEKK2 WT; actives lie on both sides | AID 1531 | binding response (% of control), % at 10 µM; in the data active = binding response below about 67% or above about 130%
MEKK2wt confirm – raises or lowers MEK5 binding to wildtype human MEKK2, retest. shares compounds with MEKK3 PB1 HTS. bead flow cytometry, Alexa488-MEK5 binding to MEKK2 WT; actives lie on both sides. binding response (% of control), % at 10 µM. actives 2.4% (n = 5,900). AID 1892; in the data active = binding response below about 16% or above about 210%; inactive = in between
MEKK2mut confirm – signal of MEK5 binding to mutant human MEKK2, retest. shares compounds with MEKK3 PB1 HTS. bead flow cytometry, Alexa488-MEK5 binding to MEKK2 mutant. percent response, % at 10 µM. actives 2% (n = 5,900). AID 1893; in the data active = percent response mostly above about 71%, no sharp cut-off; inactive = mostly below about 38%;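 note: higher means compound restores mutant binding toward wildtype level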
MEKK3 confirm – confirmation of inhibitors of MEK5 binding to human MEKK3; shares compounds with MEKK3 PB1 HTS; bead flow cytometry, Alexa488-MEK5 binding to MEKK3; stronger effect = lower value; binding response (% of control), % at 10 µM; actives 1.8% (n = 5,900); AID 1894;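 active = binding response below 72% of control, or above a set upper limit, though filed actives all read lower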
Of the large screens only hits and unclear results are named; the others gave an inactive call (follow-up assays come after a bar, where shown); [ ] = dose if it differs, or a comment.

CCN(CC)CC(O)Cn1c(C)c(-c2ccccc2)c2cc([N+](=O)[O-])ccc21 (stereo not drawn)	MEKK2mut PB1 HTS 30, MEKK2wt PB1 HTS 174 (no result: ABCG2 inh, ABCB1 inh, WT yeast gro inh) | MEKK2wt confirm inactive | MEKK2mut confirm inactive | MEKK3 confirm inactive
COC(=O)CCC(=O)OC1(C)C(=O)C=C2C=C(C3CC3)N(C3CCCC3)C=C2C1=O (stereo not drawn)	MEKK2wt PB1 HTS 149 (no result: ABCG2 inh, ABCB1 inh, WT yeast gro inh) | MEKK2wt confirm inactive | MEKK2mut confirm inactive | MEKK3 confirm inactive
CCN(CC)CC(O)Cn1c2ccccc2c2ccccc21 (stereo not drawn)	none
CSc1ccc(/C=N/N2CCN(C)CC2)cc1	none
CCN(CC)S(=O)(=O)c1cccc(NC(=O)Nc2cccc(C(F)(F)F)c2)c1	MEKK2wt PB1 HTS 219.0 | MEKK2wt confirm inactive | MEKK2mut confirm inactive | MEKK3 confirm inactive
COc1ccc2cc3cc(C(=O)NCCN4CCN(c5ccccc5F)CC4)oc3nc2c1	none (no result: MEKK3 PB1 HTS, MEKK2mut PB1 HTS, MEKK2wt PB1 HTS)
O=C(OC(C(=O)NC1CCCC1)c1ccccn1)c1cccs1 (stereo not drawn)	none
Cc1ccc(OCCN2CCN(CC(O)Cn3c4ccccc4c4ccccc43)CC2)cc1 (stereo not drawn)	MEKK2mut PB1 HTS 59, MEKK2wt PB1 HTS 239 | MEKK2wt confirm inactive | MEKK2mut confirm inactive | MEKK3 confirm inactive
O=S(=O)(NCc1cccnc1)c1ccc(Cl)cc1	none (no result: ABCG2 inh, ABCB1 inh, WT yeast gro inh)
COC(=O)c1ccc2c(=O)n(CCCCCC(=O)N3CCN(c4ccccc4)CC3)c(=O)[nH]c2c1	MEKK3 PB1 HTS 122 | MEKK2wt confirm inactive | MEKK2mut confirm inactive | MEKK3 confirm inactive
Cc1cccc(NC(=O)Cn2c([N+](=O)[O-])cnc2C)c1C	MEKK3 PB1 HTS 136 | MEKK2wt confirm inactive | MEKK2mut confirm inactive | MEKK3 confirm inactive
O=C1CSC(c2cn(-c3ccccc3)nc2-c2cccs2)N1CC1CCCO1 (stereo not drawn)	none
O=C(c1ccc(F)cc1)N1CCN(c2ccc([N+](=O)[O-])c(N3CCCCC3)c2)CC1	none
CC(C(=O)NCCCc1ccccc1)n1cccc1C(=O)c1ccccc1 (stereo not drawn)	none (no result: ABCG2 inh, ABCB1 inh, WT yeast gro inh)
N=C(N)c1ccc(O)cc1	none
COC(=O)Cn1c(=NC(=O)c2ccc(Cl)s2)sc2cc(F)ccc21	MEKK3 PB1 HTS 134 | MEKK2wt confirm inactive | MEKK2mut confirm inactive | MEKK3 confirm inactive
CCc1nc2ccccc2c(=O)n1NC(=O)c1c(O)c2cccc3c2n(c1=O)CCC3	none
